A word on the inhibition: it is the relative decrease from the control value, in per cent.

Values joined by “and” are separate entries in the source; they are usually repeats but may differ in a detail not shown here. Equal entries are not always repeated. About 3,000 (0.88%) of roughly 340,000 compounds were called active.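 Rule for the calls: active = inhibition above about 50% at 20 µM (limit read from the data); inactive = the rest.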 Many of the other results were omitted from the sample, so actives are more common in it than they were.

In PubChem BioAssay AID493091 (Sanford-Burnham Center for Chemical Genomics, 2011) one finds inhibition data, which are given here for 87 compounds.

Carboxy-terminal domain RNA polymerase II polypeptide A small phosphatase 1 (Homo sapiens), sequence (Q9GZU7 76-261 limits assumed): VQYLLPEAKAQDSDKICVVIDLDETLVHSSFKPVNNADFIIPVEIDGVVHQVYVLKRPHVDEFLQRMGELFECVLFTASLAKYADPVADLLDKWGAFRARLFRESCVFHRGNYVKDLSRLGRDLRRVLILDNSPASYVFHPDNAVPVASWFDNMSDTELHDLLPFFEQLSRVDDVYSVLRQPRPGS

The target in this experiment is Carboxy-terminal domain RNA polymerase II polypeptide A small phosphatase 1 (Homo sapiens) (UniProt Q9GZU7). In words: inhibition of human SCP1 dephosphorylation activity – biochemical, colorimetric, uHTS, primary screen (AID 493091).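 Note: plate controls were DMSO wells with enzyme for no effect and wells lacking enzyme for full effect.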 The settings on record: Recombinant Scp1, phosphopeptide, malachite green phosphate absorbance; at 20 µM; active compounds read high. Put shortly:
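Incubation: 45 min enzyme reaction at room temperature / System: truncated SCP-1 phosphatase (76-261aa) / Reagent: Phospho 17-mer peptide substrate / Buffer or medium: Acidic Tris acetate buffer with magnesium and detergent / Signal: absorbance at 630 nm / Doses: one concentration, 20 µM, with 1.0% DMSO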
Consider `c1ccc(C(c2ccccc2)N2CCN(Cc3nnnn3C3CCCCC3)CC2)cc1`, for which the inhibition is 5.01% (inactive).

`O=C(CCc1ccc(S(=O)(=O)N2CCOCC2)cc1)Nc1ccc2ccccc2c1`: the inhibition is -11.8% (inactive).

In the case of `O=C(NCCN1C(=O)S/C(=C\c2cccnc2)C1=O)c1cccc(OC(F)F)c1`, the inhibition is -7.82% (inactive).

As to `C=CCC(Nc1ccccc1)c1cccc(OC)c1OC` (configuration not stated), the inhibition was 0.9% (inactive).

On to `Cc1nnc(SCc2cccc(Cl)c2)n(N)c1=O`, for which the inhibition was -7.11% (inactive).

`COc1ccc(S(=O)(=O)N2CCN(C(=O)c3cc(C)oc3C)CC2)cc1`: the inhibition is -8.28% (inactive).

As to `CC(C)CNC(=O)COC(=O)/C=C/c1ccco1`, the inhibition is 22.6% (inactive).

On to `O=C(N/N=C/c1ccc2c(c1)OCO2)C(=O)N1CCCC1`, for which the inhibition is -6.72% (inactive).

`CCC(C)NC(=O)N[C@@H](CCSC)C(=O)O` (some centres not stated): the inhibition was -4.53% (inactive).

As to `O=c1[nH]n(-c2ccc([N+](=O)[O-])cc2)c(=O)c2ccccc12`, the inhibition is 52.1% (active).

In the case of `CC(=O)OCCC(C)C`, the inhibition is 12.2% (inactive).

In the case of `COCCCn1c(Cc2csc(Nc3cccc(Cl)c3)n2)nnc1SCC(=O)OC1CCCCC1`, the inhibition is 58.9% (active).

In the case of `CN(CC(=O)Nc1ccc(F)c(F)c1F)C(=O)Cn1cnc2c1c(=O)n(C)c(=O)n2C`, the inhibition was -3.89% (inactive).

As to `CC1=NN(C(=O)CCCc2ccccc2)C(O)(C(F)(F)F)C1` (configuration not stated), the inhibition is -2.98% (inactive).

For the compound `Cc1noc(C)c1S(=O)(=O)N(C)C[C@H]1Oc2ccc(NC(=O)C3CCCCC3)cc2C(=O)N([C@H](C)CO)C[C@@H]1C`, the inhibition is -2.33% (inactive).

Turning to `C#CCOc1ccc(/C=C2/C(=O)NN(c3ccccc3)C2=O)cc1OC`, the inhibition is -4.73% (inactive).

Turning to `O=C(c1ccccc1F)N1CCN(S(=O)(=O)c2ccc(Br)cc2)CC1`, the inhibition is -10.3% (inactive).

As for `COc1ccc(NC2CCCN(C(=O)c3ccncc3)C2)cc1` (configuration not stated), the inhibition is 3.08% (inactive).

Turning to `COc1cccc(NC(=O)Cn2cnc3sc(C)c(S(=O)(=O)N4CCN(C)CC4)c3c2=O)c1`, the inhibition was -1.94% (inactive).

For `COc1ccccc1N1CCN(CC(=O)NC(=O)NCc2ccco2)CC1`, the inhibition is -8.28% (inactive).

With `Cc1cccc2sc(N(CCCN(C)C)C(=O)CCS(=O)(=O)c3ccccc3)nc12`, the inhibition was 5.73% (inactive).

On to `C=CCOc1ccc(/C=C/C(=O)OCC(=O)NC(C)c2ccc(F)cc2)cc1` (configuration not stated), for which the inhibition is 1.27% (inactive).

`COc1ccc(OCc2cc(C(=O)NCC3(C)COC3)no2)c(Cl)c1`: the inhibition was -1.65% (inactive).

With `CCOc1ccc(N(CC(=O)OC)S(=O)(=O)c2c(C)noc2C)cc1`, the inhibition was -4.21% (inactive).

For the compound `Cc1ccc(/C=C/C(=O)Nc2ccc([N+](=O)[O-])c(NC(=O)/C=C/c3ccc(C)o3)c2)o1`, the inhibition was 53.2% (active).

Regarding `CN(CC(=O)Nc1ccc(Cl)cc1)C(=O)CNC(=O)c1ccc2ccccc2c1`, the inhibition was -10% (inactive).

Take `COCCN(C(=S)Nc1cccc(Cl)c1C)C(C)c1ccco1` (configuration not stated): the inhibition is -5.75% (inactive).

As for `Cc1nc([N+](=O)[O-])cn1CC(=O)Nc1ccc2c(c1)OCO2`, the inhibition is -4.74% (inactive).

Regarding `O=C(COc1ccc(-n2cnnn2)cc1)Nc1ccccc1Cl`, the inhibition was 58.7% (active).

As for `CSc1nc(-c2ccco2)nn1C(=O)c1ccccc1Cl`, the inhibition is -10.4% (inactive).

Consider `C=CC1=C(C(=O)O)N2C(=O)[C@@H](NC(=O)/C(=N\OCC(=O)O)c3csc(N)n3)[C@H]2SC1`, for which the inhibition was 71% (active).

On to `O=C(CN1CCN(c2ccc(Cl)cc2)CC1)c1ccccc1`, for which the inhibition is 52% (active).

As to `O=C(CNC(=O)C12CC3CC(CC(C3)C1)C2)OCC(=O)N1CCCCC1`, the inhibition is -0.76% (inactive).

As for `CCn1ncc(C2=NOC(C(=O)Nc3ccccc3C(=O)OC)C2)c1C` (configuration not stated), the inhibition was -6.5% (inactive).

As for `O=C(COC(=O)[C@H](Cc1ccccc1)NC(=O)c1cccs1)Nc1cc(F)ccc1F`, the inhibition was -10.5% (inactive).

Turning to `C#CCOCCOCCOCCNc1nc(N2CCN(C(=O)Cn3cc(CCO)nn3)CC2)nc(N2CCN(C(=O)Cn3cc(CCCN=C(N)N)nn3)CC2)n1`, the inhibition is 4.14% (inactive).

As to `COc1ccccc1CNC(=O)c1ccc(CS(=O)(=O)c2ccccc2)o1`, the inhibition was -4.06% (inactive).

Take `O=C1CCC/C=C\C[C@@H](CC(=O)N(CCO)Cc2ccccc2)C(=O)NCCO1`: the inhibition was -0.23% (inactive).

For the compound `Cc1oc2c(C)c3oc(=O)c(CC(=O)N[C@@H](CC(C)C)C(=O)N[C@@H](Cc4ccccc4)C(=O)O)c(C)c3cc2c1C`, the inhibition was 88% (active).

On to `COc1cccc(NC(=O)CN(C)C(=O)/C=C/c2cc(OC)ccc2OC)c1`, for which the inhibition is -9.57% (inactive).

For `COC(=O)c1ccc(-c2c(-c3ccccc3)ncc3cc(OC)c(OC)cc23)cc1`, the inhibition was 66.9% (active).

Turning to `O=C(COC(=O)c1ccco1)NCc1ccc(Cl)cc1`, the inhibition is -4.57% (inactive).

As to `COc1ccccc1NC(=O)CCC(=O)OC(C)C(=O)c1ccccc1` (configuration not stated), the inhibition is -10.3% (inactive).

Consider `N#CCc1c(C#N)c(N)nc(N2CCCC2)c1C#N`, for which the inhibition is -4.92% (inactive).

As to `Cc1ccc(OCC(=O)NCCCNC(=O)c2cccnc2)cc1C`, the inhibition was 3.67% (inactive).

With `Cc1c(CCOC(=O)CC23CC4CC(CC(C)(C4)C2)C3)sc[n+]1Cc1ccc([N+](=O)[O-])cc1`, the inhibition was 12.7% (inactive) and 5.4% (inactive).

For the compound `N/C(=N\OC(=O)N1c2ccccc2Sc2ccccc21)c1ccc(Br)cc1`, the inhibition is 69% (active).

On to `CC(=O)c1cccc(NC(=O)N2CCCC2C(=O)NCCc2ccccc2)c1` (configuration not stated), for which the inhibition was -7.73% (inactive).

As for `Cc1cc(/C=C2\SC(=O)N(C)C2=O)c(C)n1-c1cccc(C(=O)O)c1`, the inhibition is 54.7% (active).

Consider `Cc1cccc(-[n+]2c(-c3cccc(Br)c3)[nH]c3nc4ccccc4nc32)c1`, for which the inhibition was -8.9% (inactive).

Consider `O=C(Nc1nc(-c2ccco2)c(-c2ccco2)s1)c1ccco1`, for which the inhibition was -3.82% (inactive).

`N#CC1=C(SCc2ccc(C#N)cc2)N=C(N)C(c2nc(-c3ccccc3)cs2)C12CCCCC2` (configuration not stated): the inhibition was -1.99% (inactive).

Consider `CCOc1ccc2nc(N(CCCN(C)C)C(=O)c3ccc(C(=O)c4ccccc4)cc3)sc2c1`, for which the inhibition is 65% (active).

`CC1C(=O)N2CCCc3cc(S(=O)(=O)NCc4ccc(F)cc4)cc1c32` (configuration not stated): the inhibition is -5.8% (inactive).

For `COc1ccc(Cc2nnc(NS(=O)(=O)Cc3ccccc3)s2)cc1`, the inhibition is -2.23% (inactive).

For the compound `C[N+](C)(C)CCNC(=O)c1cc[n+](Cc2ccccc2)c(/C=N/O)c1`, the inhibition was 99.5% (active).

On to `Cc1cc(/C=C2\SC(=Nc3ccc(N4CCOCC4)cc3)N(C)C2=O)c(C)n1-c1cccnc1`, for which the inhibition is -4.38% (inactive).

Consider `CN(C(=O)CSc1nnc(-c2c[nH]c3ccccc23)o1)C1CCS(=O)(=O)C1` (configuration not stated), for which the inhibition was -5.57% (inactive).

`Cc1ccccc1C(=O)NCC(c1ccco1)N1CCc2ccccc21` (configuration not stated): the inhibition was 3.6% (inactive).

For `Cc1ccc(-n2c(O)c(C=Nc3ccc(S(=O)(=O)Nc4ncccn4)cc3)c3ccccc3c2=O)cc1C`, the inhibition was -12.6% (inactive).

For the compound `CSCCC(NS(=O)(=O)c1ccc(C)cc1)C(=O)N(C)CC(=O)Nc1ccccc1Br` (configuration not stated), the inhibition was -5.24% (inactive).

With `COc1cc(SC)ccc1C(=O)NNC(=O)C1COc2ccccc2O1` (configuration not stated), the inhibition was 55.9% (active).

For `COc1ccccc1/C=C/C=N/NC(=O)CN1CCN(Cc2ccccc2)CC1`, the inhibition was -7.3% (inactive).

As to `CCOc1cc(/C=C2\C(=N)N3N=C(C)SC3=NC2=O)ccc1OCCOc1ccccc1`, the inhibition is -5.68% (inactive).

On to `O=S1(=O)CC/C(=N\Nc2ccc(F)cc2)c2ccsc21`, for which the inhibition was -1.87% (inactive).

As for `O=C(Oc1ccc(-c2nc(-c3ccccn3)no2)cc1)c1ccccc1`, the inhibition was 7.66% (inactive).

Regarding `Cc1ccc(C(=O)NNC(=O)c2ccc3c(c2)OCCO3)cc1`, the inhibition was -11.5% (inactive).

For the compound `COc1ccc(-n2cnnc2SCC(=O)Nc2cccc([N+](=O)[O-])c2)cc1`, the inhibition was -10.7% (inactive).

Turning to `Cc1nnc(CN(C)Cc2cn[nH]c2-c2ccc(-c3ccccc3)cc2)o1`, the inhibition was -5.39% (inactive).

`O=C(NNC(=O)c1ccc2ccccc2c1)c1ccc(Cl)cc1`: the inhibition is 99.5% (active).

As to `CCOC(=O)C1CCN(S(=O)(=O)c2c(C)noc2C)CC1`, the inhibition is -4.7% (inactive).

For `COc1ccc2[nH]c(C(=O)N3CCN(C)CC3)c(C)c2c1`, the inhibition was -4.55% (inactive).

Take `Cc1nc2cc(NC(=O)CSc3nc4c(C)cccc4cc3C#N)ccc2s1`: the inhibition was 20.8% (inactive).

On to `O=C1NN(c2ccccc2)C(=O)/C1=C/c1ccc(-c2cccc(C(=O)O)c2)o1`, for which the inhibition was 52% (active).

Consider `CSc1ccc(/C=N/NC(=O)c2cccc(Cl)c2)cc1`, for which the inhibition is 63.9% (active).

For `Cn1c(N)c(C(=O)COC(=O)c2ccc3ccccc3c2)c(=O)n(C)c1=O`, the inhibition was 53% (active).

With `CC(=O)N1CCN(C(=O)c2cc(-c3ccc(C)o3)nc3ccccc23)CC1`, the inhibition was -8.9% (inactive).

Consider `O=C(C1CCC1)N1CCN(c2ccccc2)CC1`, for which the inhibition was -5.05% (inactive).

Regarding `O=C(CSc1ncn[nH]1)NCc1ccc2c(c1)OCO2`, the inhibition was -1.73% (inactive).

In the case of `COc1cc(C2C3=C(CCCC3=O)OC3=C2C(=O)CCC3)ccc1OCC(=O)Nc1ccccc1`, the inhibition is 4.63% (inactive).

In the case of `O=C(COC(=O)CNC(=O)C1CCCCC1)Nc1cccc(F)c1`, the inhibition is -6.06% (inactive).

Take `O=C(CSc1ccc(-c2ccco2)nn1)Nc1cccc(F)c1`: the inhibition was -4.82% (inactive).

With `N#Cc1ccccc1CN1C(=O)S/C(=C/c2cccn2-c2cccc(C(=O)O)c2)C1=O`, the inhibition was 70.5% (active).

`CCOC(=O)C1(S(=O)(=O)c2ccc(Cl)cc2)CCN(Cc2ccccc2)CC1`: the inhibition is -6.96% (inactive).

As to `CC(=O)c1cccc(NC(=O)C2COc3ccccc3O2)c1` (configuration not stated), the inhibition is -3.69% (inactive).

`CC1(C)CC(=O)C2=C(C1)NCN(CCCN1CCOCC1)C2`: the inhibition is -1.79% (inactive).

As for `CSCCC(NC(=O)c1ccco1)C(=O)OCC(=O)Nc1ncc(Cl)c(C)c1Cl` (configuration not stated), the inhibition was 2.12% (inactive).
